Results filed as inconclusive are left out.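 The calls were made as follows, unless noted: active = growth inhibition above 25% in both replicates, a cutoff set 3 SD above the mean; inconclusive = above 25% in only one replicate; inactive = the rest.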
What was measured:
[1] = OD615 S. cerevisiae growth inhibition, permissive medium, pilot counter-assay, permissive growth control for S. cerevisiae lifespan shortening project (AID 705); details: OD615, 24 h, at 10 µM, stronger effect = higher value
How it was run: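 Test system: Saccharomyces cerevisiae strain carrying genetically modified DeaD replicative-lifespan system; buffer or medium: SC raffinose/galactose permissive medium; dosing: one dose 10 µM, DMSO 0.25% final; times: 24 h exposure, 30 °C; measured by: OD at 615 nm; read-out basis: growth inhibition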

[2] = Restrictive medium S. cerevisiae growth inhibition, OD615, pilot screen of yeast lifespan reduction project, restrictive growth control (AID 706;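 active = growth inhibition above a set limit, 3 SD over mean compound inhibition, in both replicates, cut at about 43% in these data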;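 also: modified DeaD lifespan yeast strain shifted to restrictive glucose medium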); details: OD615, 48 h, at 10 µM, stronger effect = higher value
How it was run: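 material = engineered S. cerevisiae DeaD strain | buffer or medium = glucose-based CSMM-D restrictive medium | dosing = one concentration, 10 µM final, 0.25% DMSO | schedule = 4 h pre-growth plus 48 h compound exposure, 30 °C | detection = OD615 absorbance reading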

[3] = viability gain of MRP-1-high H69AR cells under doxorubicin, pilot screen, MRP-1 activator project, CellTiter-Glo, duplicate (AID 807;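 active = viability increase at or above a cutoff of the median across tested compounds plus 3 SD, cut at about 8.5% in these data, passing the limit was not always enough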;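 also: compound pretreatment 18-22 h then 72 h combined with doxorubicin; 0% = doxorubicin alone and 100% = vehicle without doxorubicin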); details: H69AR viability with doxorubicin, CellTiter-Glo luminescence; at 10 µM; stronger effect = higher value
[4] = growth suppression of beta-catenin knockout HCT116, pilot screen, human colon tumor cells (AID 823;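 active = cell viability at or below a set limit in both duplicate runs, the limit being the all-compound median minus 4 SD, cut at about 23% in these data, passing the limit was not always enough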;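 also: 0% = wells killed by 20 µM Hyamine and 100% = untreated DMSO cell wells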); details: CellTiter-Glo, 60 h, at 10 µM, stronger effect = lower value
[5] = growth suppression of PTEN-deleted HCT116, pilot screen, cell-based, HCT116 clonal line, CellTiter-Glo (AID 824;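 active = viability at or below 27.92% in each of two runs, the all-compound median minus 4 SD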;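 also: 0% = 20 µM Hyamine control and 100% = vehicle cell control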); details: 60 h, at 10 µM, stronger effect = lower value
[6] = inhibitors of the yeast RAM network, pilot screen, dse1pr::URA3 reporter, 5-FOA selection (AID 869;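 active = inhibition over a set limit, the all-compound mean plus 3 SD, in both replicate runs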;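 also: 0% = DMSO wells with no growth and 100% = 10 µM 1-NA-PP1 with full growth; RAM network block rescues cells from 5-FOA so hits raise OD615 growth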); details: S. cerevisiae dse1pr::URA3 5-FOA growth, OD615, 2 d; at 10 µM; stronger effect = higher value; strain carries analog-sensitive mutant Cbk1 kinase

COc1ccc(OC)c(NC(=O)CN(c2ccc(C(C)C)cc2)S(=O)(=O)c2c(C)noc2C)c1
inactive: growth inhibition [1] -11.5% | growth inhibition [2] -12.1% | viability increase [3] -4.81% | viability [4] 56.5% | viability [5] 48.1% | inhibition [6] 2.27%

CCCOc1cccc(C(=O)Nc2cccnc2)c1
inactive: growth inhibition [1] -6.8% | growth inhibition [2] -0.66% | viability increase [3] 3.16% | viability [4] 92.6% | viability [5] 96.2% | inhibition [6] 0.93%

Cc1cc(NC(=O)c2noc3c2CCc2ccccc2-3)n(-c2ccccc2)n1
inactive: growth inhibition [1] -11.9% | growth inhibition [2] -2.05% | viability increase [3] -2.71% | viability [4] 94.9% | viability [5] 98.3% | inhibition [6] 2.88%

COc1cc(/C=C/C2=NC(=O)C(C)(C)O2)ccc1O
inactive: growth inhibition [1] -1.35% | growth inhibition [2] 6.79% | viability increase [3] -7.42% | viability [4] 65.9% | viability [5] 71.9% | inhibition [6] 0.485%

CCCc1nnc(NC(=O)c2ccncc2)s1
inactive: growth inhibition [1] -5.46% | growth inhibition [2] -3.19% | viability increase [3] 0.44% | viability [4] 103% | viability [5] 99.1% | inhibition [6] 1.42%

COc1ccc(-c2cc(CCCC(=O)NCc3ccccn3)no2)cc1
inactive: growth inhibition [1] -5.78% | growth inhibition [2] 8.54% | viability increase [3] -1.34% | viability [4] 98.8% | viability [5] 97.8% | inhibition [6] 1.08%

CCNC(=O)CCn1nc(-c2ccc(Cl)cc2)c2ccccc2c1=O
inactive: growth inhibition [1] -10.9% | growth inhibition [2] -10.1% | viability increase [3] -5.74% | viability [4] 49.5% | inhibition [6] 0.575%

O=C(CCCCn1c(=O)[nH]c2ccsc2c1=O)NCC1CCCO1 (configuration not stated)
inactive: growth inhibition [1] 2.62% | growth inhibition [2] -0.86% | viability increase [3] -3.45% | viability [4] 97.1% | inhibition [6] 1.61%

COc1ccccc1N1CCN(C(=O)c2cc3c(-c4ccc(Cl)cc4)nn(C)c3s2)CC1
inactive: growth inhibition [1] -1.53% | growth inhibition [2] 13.8% | viability increase [3] -4.63% | viability [4] 60.8% | viability [5] 47.9% | inhibition [6] 2.8%

CCCCN(C)CCCNC(=O)Cn1c(=O)sc2ccccc21
inactive: growth inhibition [1] -8.58% | growth inhibition [2] -10.9% | viability increase [3] -3.13% | viability [5] 97.5% | inhibition [6] 1.33%

COc1ccc(Nc2nc(N)nc(CN3CCC(Cc4ccccc4)CC3)n2)cc1
inactive: growth inhibition [1] 6.83% | growth inhibition [2] -0.085% | viability increase [3] -6.58% | viability [5] 35.8% | inhibition [6] 0.1%

COC(=O)c1c(-c2ccc(F)cc2)csc1NC(=O)c1ccco1
inactive: growth inhibition [1] -27.6% | growth inhibition [2] 0.595% | viability increase [3] 1.29% | viability [4] 78.5% | inhibition [6] 1.12%

CCCOC(=O)c1ccc(NC(=O)CCC(=O)OCC)cc1
inactive: growth inhibition [1] -2.93% | growth inhibition [2] 0.845% | viability increase [3] -0.37% | viability [4] 98.8% | viability [5] 98.6% | inhibition [6] 2.24%

Cc1cccc(N2CCN(C(=O)c3cc4c(=O)n(C)c5ccccc5c4n3C)CC2C)c1 (configuration not stated)
inactive: growth inhibition [1] -3.86% | growth inhibition [2] 3.15% | viability increase [3] -4.81% | inhibition [6] 1.81%

Cc1c(/C=N/n2cnnc2)c2ccccc2n1CCOc1ccc(Cl)cc1
inactive: growth inhibition [1] 3.74% | growth inhibition [2] 17.6% | viability increase [3] -4.25% | viability [5] 90% | inhibition [6] 4.12%

Cc1noc(/C=C/N(C)C)c1S(=O)(=O)N1CCCC(C(=O)NCc2ccc(F)cc2)C1 (configuration not stated)
inactive: growth inhibition [1] -4.61% | growth inhibition [2] -8.86% | viability [4] 90.1% | viability [5] 85.8%

C=C(C)Cn1c(SCC(=O)O)nnc1-c1ccc(C(C)(C)C)cc1
inactive: growth inhibition [1] -15.7% | growth inhibition [2] -4.97% | viability increase [3] 0.28% | viability [5] 101% | inhibition [6] 1%

COc1cc2c(cc1OC)C(C)N(C(=O)c1cc3ccccc3o1)CC2 (configuration not stated)
inactive: growth inhibition [1] -11.9% | growth inhibition [2] 10.2% | viability increase [3] -3.13% | viability [4] 37.3% | viability [5] 42.7% | inhibition [6] 1.52%

COc1ccc(N(CC(=O)NCCSc2ccccn2)S(C)(=O)=O)cc1Cl
inactive: growth inhibition [1] -5.09% | growth inhibition [2] -6.72% | viability increase [3] -3.81% | viability [5] 97.3% | inhibition [6] 1.44%

Cc1c(C(=O)NCc2cccs2)oc2ccc(S(=O)(=O)N3CCOCC3)cc12
inactive: growth inhibition [1] -0.625% | growth inhibition [2] -4.37% | viability increase [3] -4.32% | viability [4] 79.6% | inhibition [6] 0.46%
